Reference: ChEMBL document CHEMBL1140245, “Identification of antitumor activity of pyrazole oxime ethers” (Bioorg Med Chem Lett, 2005)
Values after ≈ are worked out from the molar mass of the structure shown.

Key:
MCF7 = test: In vitro antiproliferative activity against MCF-7 cell line (human breast tumor) at 1 uM concentration; type: functional
Method in brief: (§1)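 Each cell line was exposed to test compound at a single concentration of 1 µM, and activity was reported as percent inhibition.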

MKN-45 = test: In vitro antiproliferative activity against MKN45 cell line (human stomach tumor) at 1 uM concentration; type: functional; method in brief: as §1
A549 [1] = test: In vitro antiproliferative activity against A549 cell line (human lung tumor) at 1 uM concentration; type: functional; method in brief: as §1
HepG2 = test: In vitro antiproliferative activity against HepG2 cell line (human liver tumor) at 1 uM concentration; type: functional; method in brief: as §1
SK-MEL-2 = test: Cytotoxic activity against SKMEL-2 cell line; type: functional, cell-based, Homo sapiens
SK-OV-3 = test: Cytotoxic activity against SKOV-3 cell line (human solid ovarian tumor cell line); type: functional, cell-based
XF498 = test: Cytotoxic activity against XF498 cell line (human CNS solid tumor); type: functional, cell-based
A549 [2] = test: Cytotoxic activity against A549 cell line (non-small cell lung carcinoma); type: functional, cell-based, Homo sapiens
HCT-15 = test: Cytotoxic activity against HCT15 cell line (human colon solid tumor cell line); type: functional, cell-based
[3] = Homo sapiens, SK-MEL-2, read-out: IC50
[4] = Homo sapiens, SK-OV-3, read-out: IC50
[5] = Homo sapiens, XF498, read-out: IC50
[6] = Homo sapiens, A549, read-out: IC50
[7] = Homo sapiens, HCT-15, read-out: IC50

Row | Compound | inhibition at 1 µM (MCF7) | inhibition at 1 µM (MKN-45) | inhibition at 1 µM (A549 [1]) | inhibition at 1 µM (HepG2) | IC50 (SK-MEL-2; [3]) | IC50 (SK-OV-3; [4]) | IC50 (XF498; [5]) | IC50 (A549 [2]; [6]) | IC50 (HCT-15; [7]) | other results
1 | CCOC(=O)c1ccc(CO/N=C/c2c(C)nn(C)c2Oc2ccc(Cl)cc2)cc1 | 33.9% | 20.9% | 48.2% | 27.4% |  |  |  |  |  | 
2 | Cc1nn(C)c(Oc2ccc(Cl)cc2)c1/C=N/OCc1ccc(C(=O)OC(C)(C)C)cc1 |  |  |  |  | 18.8 µg/mL (≈ 41.2 µM) | 0.28 µg/mL (≈ 0.614 µM) | 0.02 µg/mL (≈ 0.0439 µM) | 0.1 µg/mL (≈ 0.219 µM) | 0.01 µg/mL (≈ 0.0219 µM) | 
3 | Cc1nn(C)c(N2CCOCC2)c1/C=N/OCc1ccc(C(=O)OC(C)(C)C)cc1 |  |  |  |  | 16.7 µg/mL (≈ 40.3 µM) | 8.87 µg/mL (≈ 21.4 µM) | 1.04 µg/mL (≈ 2.51 µM) | 0.39 µg/mL (≈ 0.941 µM) | 1.83 µg/mL (≈ 4.41 µM) | 
4 | Cc1ccc(CO/N=C/c2c(C)nn(C)c2Oc2ccc(Cl)cc2)cc1 | 30.7% | 30.4% | 50% | 31.3% |  |  |  |  |  | 
5 | Cc1nn(C)c(-n2cccc2)c1/C=N/OCc1ccc(C(=O)OC(C)(C)C)cc1 |  |  |  |  | 24.9 µg/mL (≈ 63.1 µM) | 3.91 µg/mL (≈ 9.91 µM) | 2.67 µg/mL (≈ 6.77 µM) | 1.64 µg/mL (≈ 4.16 µM) | 2.48 µg/mL (≈ 6.29 µM) | 
6 | COc1ccc(CO/N=C/c2c(C)nn(C)c2Oc2ccc(Cl)cc2)cc1 | 37% | 28.1% | 43.9% | 13.9% |  |  |  |  |  | 
7 | Cc1c(CO/N=C/c2c(-c3ccccc3)nn(-c3ccccc3)c2Oc2ccc(Cl)cc2)cccc1-c1ccccc1 | -17.5% | -15% | -10.1% | -14.8% |  |  |  |  |  | 
8 | Cc1nn(C)c(N(C)C)c1/C=N/OCc1ccc(C(=O)OC(C)(C)C)cc1 |  |  |  |  | 23.9 µg/mL (≈ 64.3 µM) | 9.06 µg/mL (≈ 24.3 µM) | 3.87 µg/mL (≈ 10.4 µM) | 2.76 µg/mL (≈ 7.41 µM) | 6.22 µg/mL (≈ 16.7 µM) | 
9 | Cc1nn(C)c(Oc2ccccc2)c1/C=N/OCc1cccc(-c2ccccc2)c1C | 24.4% | -12.1% | 5% | -13.2% |  |  |  |  |  | 
10 | COc1cccc2c1C(=O)c1c(O)c3c(c(O)c1C2=O)C[C@@](O)(C(=O)CO)C[C@@H]3O[C@H]1C[C@H](N)[C@H](O)[C@H](C)O1 [DOXORUBICIN] |  |  |  |  | 0.07 µg/mL (≈ 0.129 µM) | 0.09 µg/mL (≈ 0.166 µM) | 0.09 µg/mL (≈ 0.166 µM) | 0.05 µg/mL (≈ 0.092 µM) | 0.28 µg/mL (≈ 0.515 µM) | 
11 | Cc1nn(C)c(Oc2ccccc2)c1/C=N/OCCN1CCCC1 | 7.7% | -24.2% | -8.2% | -25% |  |  |  |  |  | 
12 | Cc1nn(C)c(Oc2ccccc2)c1/C=N/OCCN1CCN(Cc2ccc(C(F)(F)F)cc2)CC1 | 37.7% | 15.4% | 39.7% | 14.4% |  |  |  |  |  | 
13 | Cc1nn(C)c(N2CCCC2)c1/C=N/OCc1ccc(C(=O)OC(C)(C)C)cc1 |  |  |  |  | 14.4 µg/mL (≈ 36.2 µM) | 3.19 µg/mL (≈ 8 µM) | 0.12 µg/mL (≈ 0.301 µM) | 0.13 µg/mL (≈ 0.326 µM) | 0.1 µg/mL (≈ 0.251 µM) | 
14 | CCOC(=O)c1ccc(CO/N=C/c2c(C)nn(-c3ccccc3)c2Oc2ccc(Cl)cc2)cc1 | 12% | -17.8% | -9.9% | -31.8% |  |  |  |  |  | 
15 | COc1cccc(CO/N=C/c2c(C)nn(C)c2Oc2ccccc2)c1 | 8.4% | -19.6% | 1% | -41.2% |  |  |  |  |  | 
16 | CC(C)c1nn(-c2ccccc2)c(Oc2ccc(Cl)cc2)c1/C=N/OCc1ccc(C(F)(F)F)cc1 | -1.9% | -15.4% | -12.1% | -2.2% |  |  |  |  |  | 
17 | CC(C)c1nn(-c2ccccc2)c(Oc2ccc(Cl)cc2)c1/C=N/OCc1ccc(C(=O)OC(C)(C)C)cc1 | -4.9% | -27% | -10% | -14.7% |  |  |  |  |  | 
18 | Cc1nn(C)c(Oc2ccccc2)c1/C=N/OCCN1CCCCC1 | 3.2% | -22.5% | -9.9% | -29% |  |  |  |  |  | 

Row | Compound | inhibition at 1 µM (MCF7) | inhibition at 1 µM (MKN-45) | inhibition at 1 µM (A549 [1]) | inhibition at 1 µM (HepG2) | IC50 (SK-MEL-2; [3]) | IC50 (SK-OV-3; [4]) | IC50 (XF498; [5]) | IC50 (A549 [2]; [6]) | IC50 (HCT-15; [7]) | other results
19 | Cc1nn(C)c(Oc2ccc(Cl)cc2)c1/C=N/OCc1ccc([N+](=O)[O-])cc1 | 27.1% | 24.6% | 39.6% | 18.4% |  |  |  |  |  | 
20 | Cc1nn(-c2ccccn2)c(Oc2ccccc2)c1/C=N/OCc1ccc(C(=O)OC(C)(C)C)cc1 | -14.8% | -9.8% | -9.1% | -25.1% |  |  |  |  |  | 
21 | Cc1nn(C)c(Oc2ccccc2)c1/C=N/OCCN(C)C | 8.9% | -29% | -5.9% | -36.1% |  |  |  |  |  | 
22 | CISPLATIN |  |  |  |  |  |  |  |  |  | IC50 (SK-MEL-2; sk-mel-2): 3.28 µg/mL; IC50 (SK-OV-3; sk-ov-3): 3.42 µg/mL; IC50 (XF498; xf498): 3.47 µg/mL; IC50 (A549 [2]; a549): 3.09 µg/mL; IC50 (HCT-15; hct-15): 6.91 µg/mL
23 | Cc1nn(C)c(-n2cccn2)c1/C=N/OCc1ccc(C(=O)OC(C)(C)C)cc1 |  |  |  |  | 28.8 µg/mL (≈ 72.8 µM) | 9.63 µg/mL (≈ 24.4 µM) | 5.51 µg/mL (≈ 13.9 µM) | 2.49 µg/mL (≈ 6.3 µM) | 3.63 µg/mL (≈ 9.18 µM) | 
24 | Cc1nn(C)c(Oc2ccc(Cl)cc2)c1/C=N/OCc1ccc(C(F)(F)F)cc1 | 16.4% | 27.6% | 50.9% | 20.6% |  |  |  |  |  | 
25 | Cc1nn(C)c(Oc2ccccc2)c1/C=N/OCc1ccc([N+](=O)[O-])cc1 | 24% | 18.3% | 39.4% | -2.8% |  |  |  |  |  | 
26 | Cc1nn(-c2ccccc2)c(Oc2ccc(Cl)cc2)c1/C=N/OCc1ccc(C(=O)OC(C)(C)C)cc1 | -8.4% | -9.9% | -6.1% | -31.1% |  |  |  |  |  | 
27 | Cc1nn(C)c(-n2ccnc2)c1/C=N/OCc1ccc(C(=O)OC(C)(C)C)cc1 |  |  |  |  | 9.35 µg/mL (≈ 23.6 µM) | 14.1 µg/mL (≈ 35.6 µM) | 8.15 µg/mL (≈ 20.6 µM) | 5.93 µg/mL (≈ 15 µM) | 8.67 µg/mL (≈ 21.9 µM) | 
28 | Cc1nn(C)c(Oc2ccccc2)c1/C=N/OCc1ccc(C(=O)OC(C)(C)C)cc1 [FENPYROXYMATE] |  |  |  |  | 13.3 µg/mL (≈ 31.5 µM) | 0.21 µg/mL (≈ 0.498 µM) | 0.04 µg/mL (≈ 0.0949 µM) | 0.12 µg/mL (≈ 0.285 µM) | 0.02 µg/mL (≈ 0.0474 µM) | 
29 | COC(=O)c1ccc(CO/N=C/c2c(C)nn(C)c2Oc2ccc(Cl)cc2)cc1 | 33.6% | 26.1% | 49.9% | 20.3% |  |  |  |  |  | 
30 | Cc1nn(C)c(Oc2ccccc2)c1/C=N/OCCN1CCOCC1 | 5.4% | -28% | -19.4% | -40.5% |  |  |  |  |  | 
31 | Cc1ccc(CO/N=C/c2c(C)nn(C)c2Oc2ccccc2)cc1 | 38.2% | 17.9% | 29.1% | 8.4% |  |  |  |  |  | 
32 | Cc1nn(C)c(Oc2ccccc2)c1/C=N/OCCN1CCN(Cc2ccccc2)CC1 | 23.4% | 10.5% | 28.4% | 6.7% |  |  |  |  |  | 
33 | Cc1nn(C)c(-n2ccc3ccccc32)c1/C=N/OCc1ccc(C(=O)OC(C)(C)C)cc1 |  |  |  |  | 26.5 µg/mL (≈ 59.6 µM) | 2.07 µg/mL (≈ 4.66 µM) | 1.61 µg/mL (≈ 3.62 µM) | 0.43 µg/mL (≈ 0.967 µM) | 1.57 µg/mL (≈ 3.53 µM) | 
34 | Cc1nn(C)c(Oc2ccccc2)c1/C=N/OCc1ccc(C(F)(F)F)cc1 | 30.5% | 11% | 34.7% | 5.8% |  |  |  |  |  | 
35 | Cc1nn(C)c(Sc2ccccc2)c1/C=N/OCc1ccc(C(=O)OC(C)(C)C)cc1 |  |  |  |  | 4.91 µg/mL (≈ 11.2 µM) | 0.92 µg/mL (≈ 2.1 µM) | 0.28 µg/mL (≈ 0.64 µM) | 0.13 µg/mL (≈ 0.297 µM) | 0.26 µg/mL (≈ 0.594 µM) | 
36 | Cc1nn(C)c(Oc2ccccc2)c1/C=N/OCCN1CCN(Cc2ccc(C(=O)OC(C)(C)C)cc2)CC1 | 32% | 19.2% | 44.7% | 19.8% |  |  |  |  |  | 
